This note sets out measurements from ChEMBL document CHEMBL4118265, “A cascade synthesis, in vitro cholinesterases inhibitory activity and docking studies of novel Tacrine-pyranopyrazole derivatives” (Bioorg Med Chem Lett, 2018).

Test [1] has as its target Acetylcholinesterase (Electrophorus electricus, UniProt O42275). The test can be described thus: Inhibition of electric eel AChE using acetylthiocholine iodide as substrate preincubated for 15 mins followed by substrate addition measured every 5 mins for 15 mins by spectrophotometric method.
The target of test [2] is Cholinesterase (Equus caballus, UniProt P81908). The test can be described thus: Inhibition of horse serum BChE using butyrylthiocholine chloride as substrate preincubated for 15 mins followed by substrate addition measured every 5 mins for 15 mins by spectrophotometric method. Put shortly: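 BChE (6.85 x10-3 U) in 100 mM sodium phosphate pH 8.0 was preincubated 15 min at 25 °C with compound at several concentrations in methanol. DTNB (0.5 mM) and butyrylthiocholine chloride (0.2 mM) were then added. A412 read every 5 min for 15 min. IC50 derived from percent inhibition versus a methanol blank; mean ± SD of triplicates.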

Test [3] is described as follows: Selectivity ratio of IC50 for horse serum BChE to IC50 for electric eel AChE.
For test [4], the target named is Cholinesterase (Equus caballus) (UniProt P81908). Briefly: Inhibition of horse serum BChE at 0.391 ug using butyrylthiocholine chloride as substrate preincubated for 15 mins followed by substrate addition measured every 5 mins for 15 mins by spectrophotometric method relative to control. Put shortly:
(§1)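 Ellman colorimetric assay. Compound in methanol (10 µl) was mixed with 150 µl 100 mM sodium phosphate pH 8.0 and BChE (6.85 x10-3 U) and held 15 min at 25 °C. DTNB (0.5 mM) was added, then butyrylthiocholine chloride (0.2 mM) to start the reaction. A412 read every 5 min for 15 min, in triplicate. Percent inhibition = (E−S)/E×100 against a methanol blank.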

Test [5] has the same target. Briefly: Inhibition of horse serum BChE at 0.781 ug using butyrylthiocholine chloride as substrate preincubated for 15 mins followed by substrate addition measured every 5 mins for 15 mins by spectrophotometric method relative to control. Put shortly: as §1
For test [6] the target is unchanged. The test can be described thus: Inhibition of horse serum BChE at 1.563 ug using butyrylthiocholine chloride as substrate preincubated for 15 mins followed by substrate addition measured every 5 mins for 15 mins by spectrophotometric method relative to control. Put shortly:
as §1

The target is the same in test [7]. The test can be described thus: Inhibition of horse serum BChE at 3.125 ug using butyrylthiocholine chloride as substrate preincubated for 15 mins followed by substrate addition measured every 5 mins for 15 mins by spectrophotometric method relative to control. Put shortly:
as §1

Test [8] shares this target. The test can be described thus: Inhibition of horse serum BChE at 6.25 ug using butyrylthiocholine chloride as substrate preincubated for 15 mins followed by substrate addition measured every 5 mins for 15 mins by spectrophotometric method relative to control. Put shortly: as §1
For test [9] the target is unchanged. The test can be described thus: Inhibition of horse serum BChE at 12.5 ug using butyrylthiocholine chloride as substrate preincubated for 15 mins followed by substrate addition measured every 5 mins for 15 mins by spectrophotometric method relative to control. Put shortly: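 Ellman colorimetric assay. DTNB (0.5 mM) was added, then butyrylthiocholine chloride (0.2 mM) to start the reaction. A412 read every 5 min for 15 min, in triplicate. Percent inhibition = (E−S)/E×100 against a methanol blank.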

The target is the same in test [10]. Briefly: Inhibition of horse serum BChE at 25 ug using butyrylthiocholine chloride as substrate preincubated for 15 mins followed by substrate addition measured every 5 mins for 15 mins by spectrophotometric method relative to control. Put shortly:
as §1

The target of test [11] is Acetylcholinesterase (Electrophorus electricus) (UniProt O42275). Briefly: Inhibition of electric eel AChE at 0.006 ug using acetylthiocholine iodide as substrate preincubated for 15 mins followed by substrate addition measured every 5 mins for 15 mins by spectrophotometric method relative to control. Put shortly: (§2)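 Ellman colorimetric assay. Compound in methanol (10 µl) was mixed with 150 µl 100 mM sodium phosphate pH 8.0 and AChE (5.32 x10-3 U) and held 15 min at 25 °C. DTNB (0.5 mM) was added, then acetylthiocholine iodide (0.71 mM) to start the reaction. Thiolate formation read at 412 nm every 5 min for 15 min, in triplicate. Percent inhibition = (E−S)/E×100 against a methanol blank.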

The target is the same in test [12]. The test can be described thus: Inhibition of electric eel AChE at 0.012 ug using acetylthiocholine iodide as substrate preincubated for 15 mins followed by substrate addition measured every 5 mins for 15 mins by spectrophotometric method relative to control. Put shortly:
as §2

The structures appear in SMILES notation. pIC50: −log10 of the molar value. Where only a bound is given, the exact number is not on record here.

Acetylcholinesterase (Electrophorus electricus), sequence (O42275 24-633 limits assumed): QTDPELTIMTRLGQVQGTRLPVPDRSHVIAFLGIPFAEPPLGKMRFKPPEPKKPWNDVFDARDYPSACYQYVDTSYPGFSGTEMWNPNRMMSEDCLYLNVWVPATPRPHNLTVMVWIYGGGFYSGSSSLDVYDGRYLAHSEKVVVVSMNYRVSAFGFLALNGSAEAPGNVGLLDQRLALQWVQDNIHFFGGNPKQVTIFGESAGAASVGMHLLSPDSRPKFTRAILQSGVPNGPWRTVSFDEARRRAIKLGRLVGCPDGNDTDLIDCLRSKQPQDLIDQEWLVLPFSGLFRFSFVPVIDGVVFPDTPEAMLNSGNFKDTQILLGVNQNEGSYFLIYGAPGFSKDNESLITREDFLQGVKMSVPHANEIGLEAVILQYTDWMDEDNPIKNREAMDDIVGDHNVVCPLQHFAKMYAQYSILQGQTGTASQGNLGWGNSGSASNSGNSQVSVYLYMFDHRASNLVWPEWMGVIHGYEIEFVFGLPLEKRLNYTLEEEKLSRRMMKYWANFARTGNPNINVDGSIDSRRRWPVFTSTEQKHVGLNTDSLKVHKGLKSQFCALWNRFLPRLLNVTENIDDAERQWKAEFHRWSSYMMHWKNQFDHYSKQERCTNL
Acetylcholinesterase, sequence (O42275 whole entry): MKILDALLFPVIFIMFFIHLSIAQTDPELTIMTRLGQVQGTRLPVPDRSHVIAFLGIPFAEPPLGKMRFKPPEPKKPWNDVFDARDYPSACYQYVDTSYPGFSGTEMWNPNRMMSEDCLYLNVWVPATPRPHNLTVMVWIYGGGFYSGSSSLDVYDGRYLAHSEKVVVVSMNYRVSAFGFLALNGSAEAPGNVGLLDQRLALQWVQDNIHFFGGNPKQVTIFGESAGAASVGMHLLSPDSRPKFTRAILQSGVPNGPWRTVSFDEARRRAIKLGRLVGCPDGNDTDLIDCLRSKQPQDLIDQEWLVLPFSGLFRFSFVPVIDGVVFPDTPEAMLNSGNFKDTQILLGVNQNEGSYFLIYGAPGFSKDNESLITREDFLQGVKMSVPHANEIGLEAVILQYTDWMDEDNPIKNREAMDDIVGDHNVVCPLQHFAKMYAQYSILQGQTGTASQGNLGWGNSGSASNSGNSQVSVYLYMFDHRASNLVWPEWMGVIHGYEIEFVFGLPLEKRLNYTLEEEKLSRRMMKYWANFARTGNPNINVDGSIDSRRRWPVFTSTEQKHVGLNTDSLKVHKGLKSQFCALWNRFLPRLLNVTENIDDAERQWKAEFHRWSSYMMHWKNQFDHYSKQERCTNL
Cholinesterase (Equus caballus), sequence (P81908 whole entry): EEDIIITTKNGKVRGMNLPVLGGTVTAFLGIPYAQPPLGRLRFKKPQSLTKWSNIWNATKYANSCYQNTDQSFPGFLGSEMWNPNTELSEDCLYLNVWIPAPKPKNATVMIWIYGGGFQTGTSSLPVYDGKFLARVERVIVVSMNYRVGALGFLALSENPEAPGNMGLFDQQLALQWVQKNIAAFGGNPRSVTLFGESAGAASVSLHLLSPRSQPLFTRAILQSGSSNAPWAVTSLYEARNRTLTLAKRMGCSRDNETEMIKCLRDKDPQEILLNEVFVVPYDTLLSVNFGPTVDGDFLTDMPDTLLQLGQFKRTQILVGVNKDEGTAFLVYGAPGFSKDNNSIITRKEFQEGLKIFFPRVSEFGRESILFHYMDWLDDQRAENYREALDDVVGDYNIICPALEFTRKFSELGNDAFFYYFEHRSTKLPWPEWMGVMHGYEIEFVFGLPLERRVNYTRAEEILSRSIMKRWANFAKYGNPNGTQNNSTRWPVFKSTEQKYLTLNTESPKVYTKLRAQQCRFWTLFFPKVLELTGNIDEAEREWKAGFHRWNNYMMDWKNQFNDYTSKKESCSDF
Cholinesterase, sequence (P81908 whole entry): as above

By pIC50 is commonly meant the IC50 on a negative log10 scale, so that one unit is a factor of ten. A lower pIC50 goes with a high IC50. What is called inhibition is the change of the read-out against control, counted positive when it falls. Read a high inhibition as a response far below the control. `Cc1[nH]nc2c1C(c1ccccc1)c1c(nc3c(c1N)CCCC3)O2` (stereo not given): the pIC50 was 5.91 in [1] and 4.44 in test [2]. In addition, in [3], the Ratio IC50 was 29.3. In addition, the inhibition in test [4] is 5.38%; in [5] it was 10.7%; in [6] it was 13.6%; in test [7], 23.9%; in test [8], 30.7%; in test [9] it was 52.5%. For the same compound, the inhibition in test [10] came to 72.9%.

As to `Cc1[nH]nc2c1C(c1ccc(Cl)cc1)c1c(nc3c(c1N)CCCC3)O2` (stereo not given), the results for the negative-log IC50 (pIC50) in test [1] and in test [2] were 5.78 and below 4.17, respectively. Moreover, the Ratio IC50 in test [3] is above 41. For the same compound, the inhibition in test [4] came out at 20.8%; in test [5], 23%; in [6] it was 23.4%; in [7], 27.9%; in [8], 31.7%; in [9] it was 45.8%. Moreover, the inhibition in [10] was 46.9%.

`Cc1[nH]nc2c1C(c1ccc([N+](=O)[O-])cc1)c1c(nc3c(c1N)CCCC3)O2` (stereo not given): the pIC50 in [1] was 5.24; in [2], 5.56. For the same compound, the Ratio IC50 in test [3] worked out at 0.47. In addition, the inhibition in test [4] was 24.9%; in test [5], 37.9%; in test [6] it was 66.8%; in test [7], 75.1%; in [8] it was 90.3%; in test [9] it was 92.6%. In test [10], the inhibition is 93.2%.

As for `Cc1[nH]nc2c1C(c1ccc(-c3ccccc3)cc1)c1c(nc3c(c1N)CCCC3)O2` (stereo not given), the pIC50 in test [1] was 7.36; in test [2], below 4.21. In addition, in test [3], the Ratio IC50 is above 1390. Moreover, the inhibition in test [11] was 34.4%; in test [12], 43%; in [8], 11.8%; in [9], 14.1%; in [10], 20.6%.

Regarding `COc1ccc2ccccc2c1C1c2c(n[nH]c2C)Oc2nc3c(c(N)c21)CCCC3` (stereo not given), the pIC50 is 6.89 in [1] and 4.95 in test [2]. In addition, the Ratio IC50 in test [3] is 87.3. In addition, the inhibition in [11] was found to be 12.6%; in [12], 16.1%; in test [4], 2.86%; in test [5] it was 7.31%; in test [6] it was 25.1%; in [7] it was 47.9%. Besides, the inhibition in test [8] stood at 51.9%; in test [9], 63%; in [10], 70%.

For `COc1ccc(C2c3c(n[nH]c3C)Oc3nc4c(c(N)c32)CCCC4)c(OC)c1` (stereo not given), the values for the pIC50 in test [1] and in [2] were 6.59 and 4.51, respectively. Besides, the Ratio IC50 in test [3] is 120. For the same compound, the inhibition in test [5] turned out to be 17.8%; in [6] it was 37.1%; in [7], 43%; in [8], 55.8%; in test [9] it was 62.8%; in [10], 80.8%.

For `Cc1[nH]nc2c1C(c1cccnc1)c1c(nc3c(c1N)CCCC3)O2` (stereo not given), the pIC50 was 6.48 in test [1] and 5.37 in test [2]. Further, in [3], the Ratio IC50 came to 12.9. In addition, the inhibition in test [11] was determined as 6.61%; in test [12], 13.1%; in [4], 18.2%; in test [5], 41.6%; in test [6] it was 53.9%; in [7] it was 57.1%. The inhibition in [8] stood at 72%; in [9], 74.2%; in test [10], 84.8%.

In the case of `COc1ccc2c3c1O[C@H]1C[C@@H](O)C=C[C@@]31CCN(C)C2`, the inhibition came to 11.1% in test [4]; 21% in test [5]; 55.2% in test [6]; 63.9% in [7]; 97% in [10].

As for `CSc1ccc(C2c3c(n[nH]c3C)Oc3nc4c(c(N)c32)CCCC4)cc1` (stereo not given), the pIC50 was 7.24 in test [1] and below 4.18 in [2]. The Ratio IC50 in test [3] is above 1140. In addition, the inhibition in [11] was determined as 30.4%; in [12] it was 36.9%; in test [4], 0.11%; in test [5] it was 10.1%; in [6], 23.7%; in test [7], 31%. Further, the inhibition came to 36.6% in test [8], 44.5% in [9] and 46.7% in test [10].

With `Cc1[nH]nc2c1C(c1cc([N+](=O)[O-])ccc1Cl)c1c(nc3c(c1N)CCCC3)O2` (stereo not given), the pIC50 in test [1] is 5.98; in test [2], 5.60. Besides, in [3], the Ratio IC50 was 2.4. The inhibition in test [4] came to 5.53%; in test [5], 10.2%; in test [6] it was 13.9%; in [7], 21.6%; in test [8], 35.6%; in test [9], 54.2%. In [10], this compound yielded an inhibition of 71.9%.

As for `Cc1[nH]nc2c1C(c1c(Cl)cccc1[N+](=O)[O-])c1c(nc3c(c1N)CCCC3)O2` (stereo not given), the values for the pIC50 in [1] and in [2] were 5.75 and 5.74, respectively. Also, in test [3], the Ratio IC50 worked out at 1.04. Further, the inhibition amounted to 37.6% in test [4]; 52.1% in [5]; 66.2% in [6]; 85.3% in [7]; 86.5% in test [8]; 94.3% in test [9]. The compound further yielded an inhibition in [10] of 98.7%.

With `Cc1[nH]nc2c1C(c1ccc(Br)cc1)c1c(nc3c(c1N)CCCC3)O2` (stereo not given), the results for the pIC50 in [1] and in test [2] were 5.74 and 4.93, respectively. Moreover, the Ratio IC50 in test [3] was 6.47. Also, the inhibition in test [4] is 13.1%; in [5], 17.4%; in [6] it was 37.9%; in [7], 43.1%; in [8] it was 58.5%; in test [9] it was 60.5%. In test [10], this compound showed an inhibition of 69.9%.

For the compound `Cc1ccc(C2c3c(n[nH]c3C)Oc3nc4c(c(N)c32)CCCC4)c(C)c1` (stereo not given), the pIC50 is 6.54 in [1] and 4.41 in [2]. In [3], the Ratio IC50 is 135. For the same compound, the inhibition amounted to 13.3% in test [7], 44.8% in test [8], 49.7% in [9] and 51.9% in test [10].
